The labels stand for the following.
T1: ZO-1 PDZ2 R251AK253A (human, UniProt Q07157 186-264, R251A | K253A)
T1 sequence: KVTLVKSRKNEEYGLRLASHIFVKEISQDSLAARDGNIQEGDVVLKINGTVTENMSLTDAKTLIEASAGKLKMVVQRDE

T2: ZO-1 PDZ2 K194A (human, UniProt Q07157 186-264, K194A)
T2 sequence: T1 sequence with K9A, A66R, A68K

T3: ZO-1 PDZ2 R251A (human, UniProt Q07157 186-264, R251A)
T3 sequence: T1 sequence with A68K

T4: ZO-1 PDZ2 K253A (human, UniProt Q07157 186-264, K253A)
T4 sequence: T1 sequence with A66R

T5: ZO-1 PDZ2 R219A (human, UniProt Q07157 186-264, R219A)
T5 sequence: T1 sequence with R34A, A66R, A68K

T6: ZO-1 PDZ2 R193A (human, UniProt Q07157 186-264, R193A)
T6 sequence: T1 sequence with R8A, A66R, A68K

B1: GST-ZO1-PDZ2 WT (domain or fragment, human)
chain: T1 sequence with A66R, A68K

Substitutions are numbered along the chain they refer to. Read-outs that look alike come from different tables or passages of the source. *1 amine or outer side, *2 acyl side, *3 side chain or, on linkers, in order; H or OH if unused. Where a SMILES comes first, the peptide text is derived from it. Bridges are numbered along the chain shown (N, C = ends). Roman numbers before positions name the chains, in order. [ ]: non-standard residue; d: D form. Actinocin(9to1) = Cc1c2oc3c(C)ccc(C(=O)[*:1])c3nc-2c(C(=O)[*:2])c(N)c1=O; NMeV = CN[C@H](C(=O)O)C(C)C; Sar = CNCC(=O)O

One series relates to nuclear speckles. The note with it: transcriptional inhibition; ref [39]; cited from earlier work.
Another series deals with GST-ZO2-PDZ2 WT (mouse). Briefly: SEC. Background: Size exclusion chromatography separates by hydrodynamic size, large species first.
The target of series [1] is Connexin 43 (Cx43) C-terminal peptide. Briefly: ITC.
The target of series [2] is ZO-1 PDZ2 R219A (Homo sapiens, UniProt Q07157, R219A). Put plainly: ITC peptide binding. The gist of the method: (§1)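 Each PDZ2 domain, wild type or point mutant, was held at 20 μM in 20 mM HEPES, 150 mM NaCl, pH 7.5, degassed. It was titrated with 20 × 15 μl injections of 200 μM Cx43 C-terminal 20-mer peptide, stirred at 250 rpm, with 5 min between injections. Peptide-into-buffer dilution heat was subtracted, and integrated data were fitted to a binding model. Representative of duplicate runs.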
Sequence of ZO-1 PDZ2 R219A (Homo sapiens, UniProt Q07157, R219A) (Q07157 186-264 R219A limits assumed): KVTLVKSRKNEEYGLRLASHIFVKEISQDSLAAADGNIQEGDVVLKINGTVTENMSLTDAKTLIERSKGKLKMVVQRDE

In the next series the target is ZO-1 PDZ2 R201A (Homo sapiens, UniProt Q07157, R201A). Put plainly: ITC peptide binding. The gist of the method: as §1
Sequence of ZO-1 PDZ2 R201A (Q07157 186-264 R201A limits assumed): as the sequence (Q07157 186-264 R219A limits assumed) above, with R16A, A34R counted along it
In series [3] the target is ZO-1 PDZ2 K194A (Homo sapiens, UniProt Q07157, K194A). Put plainly: ITC peptide binding. The gist of the method: as §1
Sequence of ZO-1 PDZ2 K194A (Homo sapiens, UniProt Q07157, K194A) (Q07157 186-264 K194A limits assumed): as the sequence (Q07157 186-264 R219A limits assumed) above, with K9A, A34R counted along it
The target in series [4] is ZO-1 PDZ2 R193A (Homo sapiens, UniProt Q07157, R193A). Put plainly: ITC peptide binding. In short, it runs like this: as §1
Sequence of ZO-1 PDZ2 R193A (Homo sapiens, UniProt Q07157, R193A) (Q07157 186-264 R193A limits assumed): as the sequence (Q07157 186-264 R219A limits assumed) above, with R8A, A34R counted along it
The next series addresses ZO-1 PDZ2 K246A (Homo sapiens, UniProt Q07157, K246A). Briefly: ITC peptide binding. The gist of the method:
as §1

The subject of series [5] is GST-ZO1-PDZ2. Put plainly: Kinetic SPR measurements. The note with it: 1 µM protein, POPC/POPE/POPS/PtdInsP (37:40:20:3) vesicles, 20 mM HEPES pH 7.4, 0.16 M KCl. Format: binding, human. The gist of the method:
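GST-fused PDZ2 was expressed in E. coli BL21(DE3) with IPTG induction at 37°C for 4 h, then purified on glutathione-Sepharose. Active sensor surface carried PtdInsP-containing vesicles and the control surface carried POPC/POPE (60:40) vesicles, both from 0.4 mg/ml lipid solution and loaded to equal RU. Seven PtdInsP species were compared. Kinetic data gave relative membrane affinity only; no Kd was derived.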
(Surface plasmon resonance follows binding to a sensor surface in real time, without labels.)

Series [6] has as its system GST-ZO2-PDZ2 WT binding to Cx43 peptide. Put plainly: Pull-down competition by phospholipids. Set-up: species or system mouse. The following applies: 3 µg GST-ZO2-PDZ2 WT preincubated with phospholipid liposomes. The gist of the method: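 3 μg GST-ZO-2 PDZ2 WT was preincubated with phospholipid liposomes at increasing concentrations. It was then pulled down with Cx43 C-terminal 20-mer peptide coupled to CNBr-activated Sepharose 4B at 5–7 mg/ml.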

The next series relates to GST-ZO2-PDZ2. Briefly: ELISA PtdInsP binding assay. Set-up: species or system mouse. The note with it: ELISA on PIP plates, absorbance 450 nm, n=3, protein 10 nM, 1 h room temperature. The gist of the method: (§2)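 GST-fusion PDZ2 domains (ZO-1 human, ZO-2 mouse) or GST-PH domain of PLC-δ1 (positive control) at 10 nM, with GST as negative control, were incubated 1 h at room temperature on preblocked PtdInsP-coated plates. Wells were washed three times with PBS/0.1% Tween-20, then probed 1 h at room temperature with HRP-anti-GST. Detection used TMB substrate with absorbance at 450 nm; mean ± SD, n = 3.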
A general note: An ELISA detects its analyte on a solid surface through an enzyme-linked reagent.

Series [7] relates to GST-ZO1-PDZ2. Put plainly: ELISA PtdInsP binding assay. Also on record: species or system human. The following applies: ELISA on PIP plates, absorbance 450 nm, n=3, protein 10 nM, 1 h room temperature. The gist of the method:
as §2

For series [8], the target named is Connexin43 (Homo sapiens) (UniProt P17302). The note with it: cited from earlier work.
For series [9] the target is unchanged. The note with it: cited from earlier work. The source holds these as a separate data set.
The test system of the next series is GST-ZO1-PDZ1–3. Put plainly: Lipid-overlay assay. Format: binding, human. The following applies: PIP strips, not quantitative, no membrane environment. The gist of the method: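 A GST-fused human ZO-1 PDZ1–3 construct was overlaid on nitrocellulose membranes carrying immobilised phospholipids, following the manufacturer's protocol. GST served as negative control and the GST-PH domain of LL5α as positive control. Lipids were not in a membrane environment, and the readout is qualitative.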

The series “SEC” deals with the molecule itself. Briefly: SEC.
A further series addresses T1, ZO-1 PDZ2 R251AK253A. Put plainly: ITC.
Series [10] has as its target T2, ZO-1 PDZ2 K194A. Briefly: ITC.
The target in a further series is T3, ZO-1 PDZ2 R251A. Briefly: ITC.
In a further series the target is T4, ZO-1 PDZ2 K253A. Put plainly: ITC.
The target in series [11] is T5, ZO-1 PDZ2 R219A. Put plainly: ITC.
The series “GST-ZO1-PDZ2 WT” has as its target B1. Briefly: ITC.
Series [12] concerns the target T6, ZO-1 PDZ2 R193A. Briefly: ITC.

One may read the stoichiometry N as a count of units in the complex or per binding partner. As usually defined, the Kd is the free concentration of one partner at which half of the binding sites on the other are occupied at equilibrium, for simple one-to-one binding.

Sequence of ZO-1 PDZ2 K246A (Q07157 186-264 K246A limits assumed): as the sequence (Q07157 186-264 R219A limits assumed) above, with A34R, K61A counted along it

As to `Cc1c2oc3c(C)ccc(C(=O)N[C@@H]4C(=O)N[C@H](C(C)C)C(=O)N5CCC[C@H]5C(=O)N(C)CC(=O)N(C)[C@@H](C(C)C)C(=O)O[C@@H]4C)c3nc-2c(C(=O)N[C@@H]2C(=O)N[C@H](C(C)C)C(=O)N3CCC[C@H]3C(=O)N(C)CC(=O)N(C)[C@@H](C(C)C)C(=O)O[C@@H]2C)c(N)c1=O` [actinomycin D] (I: T[dV]P[Sar][NMeV] / II: T[dV]P[Sar][NMeV]; ester I:1-I:C, II:1-II:C; linker I:N-II:N via Actinocin(9to1)), the speckle protein distribution entry in the series on nuclear speckles is given as “fewer and/or abnormally large clusters”.
Molecule GST-ZO2-PDZ2 WT (domain or fragment) yielded a stoichiometry N with GST-ZO2-PDZ2 WT (mouse) of 2. The same molecule showed a dissociation constant (Kd) in series [1] of 9.9 µM.
As to “NH2.PSSRASSRASSRPRPDDLEI.OH [Connexin43 peptide]”, the “effect of mutation on peptide binding” value at ZO-1 PDZ2 R219A [2] is recorded as “no effect”. Further, the “binding to the Cx43 peptide” value on ZO-1 PDZ2 R201A and on ZO-1 PDZ2 K246A was “no significant binding” each time. The “effect of mutation on peptide affinity” value at ZO-1 PDZ2 K194A [3] and on ZO-1 PDZ2 R193A [4] was “little effect” throughout.
With “Phosphatidylinositol 4,5-bisphosphate [PtdIns(4,5)P2]”, the “PtdInsP selectivity (relative binding)” value in the series with GST-ZO1-PDZ2 [5] is “followed by PtdIns(3,4,5)P3, PtdIns(4,5)P2 and PtdIns(3,5)P2”.
As for PtdIns(3,4)P2, the “PtdInsP selectivity (relative binding)” value in the series with GST-ZO1-PDZ2 [5] is recorded as “slight preference”. Besides, the “inhibition of association of GST-ZO2-PDZ2 with the Cx43 peptide” value (shortened to “inhibition”) in series [6] is “inhibited association”. For the same molecule, the “PtdInsP binding as compared to PtdIns(4,5)P2 or PtdIns(3,5)P2” value in the series with GST-ZO2-PDZ2 and in the series with GST-ZO1-PDZ2 [7] was “slightly stronger” each time.
Consider PtdIns(3,4,5)P3, for which the “PtdInsP selectivity (relative binding)” value in the series on GST-ZO1-PDZ2 [5] is “followed by PtdIns(3,4,5)P3, PtdIns(4,5)P2 and PtdIns(3,5)P2”. In addition, the “inhibition” value in series [6] is reported as “inhibited association”. Moreover, the “PtdInsP binding as compared to PtdIns(4,5)P2 or PtdIns(3,5)P2” value in the series on GST-ZO2-PDZ2 and with GST-ZO1-PDZ2 [7] was “slightly stronger” throughout.
With PtdIns(3,5)P2, the “PtdInsP selectivity (relative binding)” value with GST-ZO1-PDZ2 [5] is “followed by PtdIns(3,4,5)P3, PtdIns(4,5)P2 and PtdIns(3,5)P2”.
With ZO-1 PDZ2 (from UniProt Q07157), the Kd in series [8] was 15.5 µM.
In the case of ZO-2 PDZ2 (from UniProt Q9UDY2), the Kd in [9] was 391 µM.
With phosphatidic acid [PA], in the series with GST-ZO1-PDZ1–3, the lipid binding entry is reported as “bound non-selectively”.
As to phosphatidylinositol [PtdIns], the lipid binding entry in the series with GST-ZO1-PDZ1–3 is on record as “bound non-selectively”.
On to phosphatidylserine [PS], for which the lipid binding result in the series with GST-ZO1-PDZ1–3 was “bound non-selectively”. For the same molecule, the “inhibition” value in series [6] was “no effect”.
Take B1: in “SEC”, the “stoichiometry N” value was 2.
Take PSSRASSRASSRPRPDDLEI [Connexin 43 (Cx43) C-terminal peptide]: the Kd with ZO-1 PDZ2 R251AK253A stood at 21 ± 3.2 µM; in the series with ZO-1 PDZ2 K194A [10] it was 12 ± 1.6 µM; in the series with ZO-1 PDZ2 R251A, 19 ± 3.4 µM; with ZO-1 PDZ2 K253A, 22 ± 3.6 µM; with ZO-1 PDZ2 R219A [11], 11 ± 1.6 µM; with GST-ZO1-PDZ2 WT, 9.9 ± 1.3 µM. In addition, in the series with ZO-1 PDZ2 R193A [12], binding was put at a Kd of 11 ± 2.1 µM.

Source of the values: publication PMC3724457 (Cellular and molecular life sciences : CMLS, 2009).
